For assay [1], the system named is Clostridioides difficile. Nature of the assay: Antibacterial activity against Clostridium difficile VPI 10463 infected in golden syrian hamster assessed as body weight loss at 100 mg/kg/day for 5 days measured after 7 days relative to initial body weight. The format is functional. Summed up:
(§1)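 Prevention design in hamsters (n = 10/group): clindamycin phosphate 10 mg/kg sc on day 0, oral gavage infection with C. difficile VPI 10463 on day 1. Rifaximin suspended in 0.1 M phosphate buffer pH 7.4 plus 4.5‰ SDS, given by gavage once daily from day 1 for 5 doses; vehicle and uninfected controls. Survivors sacrificed day 7. Weight change is % of initial body weight; non-survivors excluded.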

For assay [2], the system named is Clostridioides difficile. Nature of the assay: Antibacterial activity against Clostridium difficile VPI 10463 infected in golden syrian hamster assessed as body weight gain at 100 mg/kg/day for 5 days relative to initial body weight. The format is functional. Summed up: (§2)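 Relapse study: hamsters given clindamycin phosphate 10 mg/kg sc on day 0 and infected with VPI 10463 by gavage on day 1. Daily oral rifaximin by gavage in SDS/phosphate buffer vehicle on days 2–6. Animals followed about one month for recurrence, with Kaplan-Meier survival. Body weight tracked over time as % of initial weight.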

The test system of assay [3] is Clostridioides difficile. In words: Antibacterial activity against Clostridium difficile VPI 10463 infected in golden syrian hamster assessed as survival of the […] at 25 mg/kg/day administered 24 hrs after infection for 5 days measured after 28 days. Format: functional, organism-based. Summed up:
as §2

Assay [4] relates to Clostridioides difficile. In words: Antibacterial activity against Clostridium difficile VPI 10463 infected in golden syrian hamster assessed as survival of the […] at 100 mg/kg/day administered 24 hrs after infection for 5 days measured after 28 days. Format: functional. Summed up:
as §2

In assay [5] the test system is Clostridioides difficile. Nature of the assay: Antibacterial activity against Clostridium difficile VPI 10463 infected in golden syrian hamster assessed as survival of the […] at 100 mg/kg/day for 5 days measured after 7 days. The format is functional. Summed up:
as §1

Assay [6] deals with Clostridioides difficile. Nature of the assay: Antibacterial activity against Clostridium difficile VPI 10463 infected in golden syrian hamster assessed as survival of the […] at 100 mg/kg/day administered 24 hrs after infection for 5 days measured after 7 days. The format is functional, organism-based. Summed up: (§3)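 Treatment design in hamsters (10/group per cohort): clindamycin phosphate 10 mg/kg sc on day 0, gavage infection with VPI 10463 on day 1. Oral rifaximin, suspended in phosphate buffer pH 7.4 with 4.5‰ SDS, given daily by gavage from day 2 for five doses. Survival read at day 7, with Kaplan-Meier and log-rank analysis.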

For assay [7], the system named is Clostridioides difficile. Nature of the assay: Antibacterial activity against Clostridium difficile VPI 10463 infected in golden syrian hamster assessed as survival of the […] at 50 mg/kg/day administered 24 hrs after infection for 5 days measured after 28 days. Format: functional, organism-based. Summed up: as §2
Assay [8] has as its system Clostridioides difficile. In words: Antibacterial activity against Clostridium difficile VPI 10463 infected in golden syrian hamster assessed as survival of the […] at 50 mg/kg/day for 5 days measured after 7 days. Format: functional. Summed up: as §1
The test system of assay [9] is Clostridioides difficile. Nature of the assay: Antibacterial activity against Clostridium difficile VPI 10463 infected in golden syrian hamster assessed as survival of the […] at 50 mg/kg/day administered 24 hrs after infection for 5 days measured after 7 days. The format is functional, organism-based. Summed up:
as §3

The subject of assay [10] is Clostridioides difficile. In words: Antibacterial activity against Clostridium difficile VPI 10463 infected in golden syrian hamster assessed as body weight loss at 50 mg/kg/day for 5 days measured after 7 days relative to initial body weight. Format: functional. Summed up: as §1
The test system of assay [11] is Clostridioides difficile. In words: Antibacterial activity against Clostridium difficile VPI 10463 infected in golden syrian hamster assessed as body weight loss at 25 mg/kg/day for 5 days measured after 7 days relative to initial body weight. Format: functional. Summed up:
as §1

For assay [12], the system named is Clostridioides difficile. In words: Antibacterial activity against Clostridium difficile VPI 10463 infected in golden syrian hamster assessed as survival of the […] at 25 mg/kg/day administered 24 hrs after infection for 5 days measured after 7 days. Format: functional. Summed up:
as §3

The source made the active and inactive calls. No cut-off for these calls is given here.

For the compound `CO[C@H]1/C=C/O[C@@]2(C)Oc3c(C)c(O)c4c(O)c(c5c(nc6cc(C)ccn65)c4c3C2=O)NC(=O)/C(C)=C\C=C\[C@H](C)[C@H](O)[C@@H](C)[C@@H](O)[C@@H](C)[C@H](OC(C)=O)[C@@H]1C` [RIFAXIMIN], the Activity is listed as -8.1% with Clostridioides difficile [1], 16.7% in the assay with Clostridioides difficile [2], -7.9% in the assay with Clostridioides difficile [10] and -8.4% in the assay on Clostridioides difficile [11]. In addition, the outcome with Clostridioides difficile [3], in the assay with Clostridioides difficile [6], in the assay with Clostridioides difficile [7] and in the assay with Clostridioides difficile [9] was Active. Moreover, the survival at 100 mg/kg/day was found to be 100% with Clostridioides difficile [4] and 80% in the assay on Clostridioides difficile [5]. In addition, in the assay with Clostridioides difficile [8], the survival at 50 mg/kg/day is 70%.

For `CN[C@H](CC(C)C)C(=O)N[C@H]1C(=O)N[C@@H](CC(N)=O)C(=O)N[C@H]2C(=O)N[C@H]3C(=O)N[C@H](C(=O)N[C@H](C(=O)O)c4cc(O)cc(O)c4-c4cc3ccc4O)[C@H](O)c3ccc(c(Cl)c3)Oc3cc2cc(c3O[C@@H]2O[C@H](CO)[C@@H](O)[C@H](O)[C@H]2O[C@H]2C[C@](C)(N)[C@H](O)[C@H](C)O2)Oc2ccc(cc2Cl)[C@H]1O` [VANCOMYCIN], the survival at 25 mg/kg/day with Clostridioides difficile [12] was found to be 80%. For the same compound, the result in the assay on Clostridioides difficile [3], in the assay with Clostridioides difficile [7] and with Clostridioides difficile [9] was Active. For the same compound, the survival at 100 mg/kg/day in the assay on Clostridioides difficile [4] came to 25%. In addition, in the assay with Clostridioides difficile [8], the survival at 50 mg/kg/day was found to be 70%. In the assay on Clostridioides difficile [10], the Activity is -6.6%.

(Values after ChEMBL document CHEMBL1255283, “Comparative efficacies of rifaximin and vancomycin for treatment of Clostridium difficile-associated diarrhea and prevention of disease recurrence in hamsters” (2008).)
